# Experiments:
# Assay type in all cases: functional
# NCI-H23 = experiment: Growth inhibition of human NCI-H23 cells at 10 uM after 48 hrs by SRB assay; settings: NCI-H23, 48 h, read-out: GI
# Method in brief: (§1)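 NCI-60 primary one-dose screen run at the US NCI, with human tumour lines from nine cancer types. Compound added once at 10^-5 M, followed by 48 h incubation. End point was sulforhodamine B protein staining read spectrophotometrically. Result given as percent growth of treated cells against untreated controls, reported as % growth inhibition.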
# [1] = Growth inhibition of human OVCAR4 cells at 10 uM after 48 hrs by SRB assay; settings: OVCAR-4, 48 h, read-out: GI; method in brief: as §1
# CAKI-1 = experiment: Growth inhibition of human CAKI-1 cells at 10 uM after 48 hrs by SRB assay; settings: CAKI-1, 48 h, read-out: GI
# Method in brief: (§2)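 NCI primary one-dose screen. A single concentration of 10^-5 M was added to the cell culture, followed by 48 h incubation and an SRB protein-dye endpoint read spectrophotometrically. Results are growth percentage relative to untreated control cells, reported as % growth inhibition.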
# MCF7 = experiment: Growth inhibition of human MCF7 cells at 10 uM after 48 hrs by SRB assay; settings: MCF7, 48 h, read-out: GI; method in brief: as §1
# MDA-MB-468 = experiment: Growth inhibition of human MDA-MB-468 cells assessed as cell growth at 10 uM after 48 hrs by SRB assay; settings: MDA-MB-468, 48 h, read-out: GI; method in brief: as §1
# SK-MEL-28 = experiment: Growth inhibition of human SK-MEL-28 cells at 10 uM after 48 hrs by SRB assay; settings: SK-MEL-28, 48 h, read-out: GI; method in brief: as §1
# [2] = Growth inhibition of human RXF393 cells at 10 uM after 48 hrs by SRB assay; settings: RXF 393, 48 h, read-out: GI; method in brief: as §1
# A549 = experiment: Growth inhibition of human A549 cells at 10 uM after 48 hrs by SRB assay; settings: A549, 48 h, read-out: GI; method in brief: as §2
# T47D = experiment: Growth inhibition of human T47D cells at 10 uM after 48 hrs by SRB assay; settings: read-out: GI; method in brief: as §1
# [3] = Growth inhibition of human UACC257 cells at 10 uM after 48 hrs by SRB assay; settings: UACC-257, 48 h, read-out: GI; method in brief: as §1
# A498 = experiment: Growth inhibition of human A498 cells at 10 uM after 48 hrs by SRB assay; settings: A498, 48 h, read-out: GI; method in brief: as §2
# SF-268 = experiment: Growth inhibition of human SF268 cells at 10 uM after 48 hrs by SRB assay; settings: SF-268, 48 h, read-out: GI; method in brief: as §1
# [4] = Growth inhibition of human Hs578T cells at 10 uM after 48 hrs by SRB assay; settings: Hs-578T, read-out: GI; method in brief: as §1
# ACHN = experiment: Growth inhibition of human ACHN cells at 10 uM after 48 hrs by SRB assay; settings: read-out: GI; method in brief: as §2
# SNB-75 = experiment: Growth inhibition of human SNB75 cells at 10 uM after 48 hrs by SRB assay; settings: SNB-75, 48 h, read-out: GI; method in brief: as §1
# KM12 = experiment: Growth inhibition of human KM12 cells at 10 uM after 48 hrs by SRB assay; settings: KM12, 48 h, read-out: GI; method in brief: as §1
# HT-29 = experiment: Growth inhibition of human HT-29 cells at 10 uM after 48 hrs by SRB assay; settings: HT-29, 48 h, read-out: GI; method in brief: as §1
# HL-60(TB) = experiment: Growth inhibition of human HL-60(TB) cells at 10 uM after 48 hrs by SRB assay; settings: HL-60, 48 h, read-out: GI
# Method in brief: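 NCI 60-cell-line primary screen: compound added at single concentration 10^-5 M, cultures incubated 48 h; end point by sulforhodamine B protein staining read spectrophotometrically; result given as growth percentage of treated versus untreated control cells, reported as % growth inhibition.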
# RPMI-8226 = experiment: Growth inhibition of human RPMI8226 cells at 10 uM after 48 hrs by SRB assay; settings: RPMI-8226, 48 h, read-out: GI; method in brief: as §1
# [5] = Growth inhibition of human MOLT4 cells at 10 uM after 48 hrs by SRB assay; settings: MOLT-4, 48 h, read-out: GI; method in brief: as §1
SMILES,inhibition of growth at 10 µM (NCI-H23) [%],inhibition of growth at 10 µM [1] [%],inhibition of growth at 10 µM (CAKI-1) [%],inhibition of growth at 10 µM (MCF7) [%],inhibition of growth at 10 µM (MDA-MB-468) [%],inhibition of growth at 10 µM (SK-MEL-28) [%],inhibition of growth at 10 µM [2] [%],inhibition of growth at 10 µM (A549) [%],inhibition of growth at 10 µM (T47D) [%],inhibition of growth at 10 µM [3] [%],inhibition of growth at 10 µM (A498) [%],inhibition of growth at 10 µM (SF-268) [%],inhibition of growth at 10 µM [4] [%],inhibition of growth at 10 µM (ACHN) [%],inhibition of growth at 10 µM (SNB-75) [%],inhibition of growth at 10 µM (KM12) [%],inhibition of growth at 10 µM (HT-29) [%],inhibition of growth at 10 µM (HL-60(TB)) [%],inhibition of growth at 10 µM (RPMI-8226) [%],inhibition of growth at 10 µM [5] [%]
Cc1ccc(C(=O)Nc2ccc(Cl)cc2C(=O)Nc2ccccc2)cc1,< 10,11,18,11,11,< 10,< 10,< 10,20,< 10,< 10,< 10,< 10,17,28,< 10,< 10,,,
Cc1ccc(-c2nc3ccc(Cl)cc3c(=O)n2NC(=O)CN)cc1,< 10,< 10,14,12,< 10,< 10,< 10,< 10,,< 10,,< 10,< 10,14,15,< 10,12,< 10,< 10,< 10
Cc1ccc(C(=O)Nc2ccc(Cl)cc2C(=O)NCc2ccccc2)cc1,< 10,21,23,47,17,17,13,15,< 10,15,21,< 10,21,14,33,40,77,49,23,49
Cc1ccc(-c2nc3ccc(Cl)cc3c3nnnn23)cc1,< 10,< 10,25,< 10,< 10,< 10,< 10,47,23,< 10,11,< 10,< 10,< 10,< 10,< 10,< 10,< 10,< 10,< 10
